In brackets after ≈: the same amount, converted by molar mass.
system: Rhizoctonia solani; test: Fungicidal activity against Rhizoctonia solani assessed as inhibition of mycelium growth by mycelium growth rate test; assay type: functional, organism-based
In short: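 Mycelial growth rate test on Rhizoctonia solani. Inhibition rates measured at 100, 50, 25, 12.5 and 6.25 µg/mL.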

**Q.** `O=C1CCCCCCCCCCCN1CCNS(=O)(=O)c1cccc([N+](=O)[O-])c1` was tested. Which EC50 did it give?
**A.** The EC50 was 10.7 µg/mL (≈ 25.1 µM).

**Q.** `CC1CCC(NS(C)(=O)=O)CCCCCCCCCCC(=O)O1` (configuration not stated) was tested. Which EC50 did it give?
**A.** The EC50 was 56.4 µg/mL (≈ 162 µM).

**Q.** Which EC50 does the source give for `CS(=O)(=O)NC1CCCCCCCCCCC(=O)NCCC1` (configuration not stated) here?
**A.** The EC50 was 45.1 µg/mL (≈ 136 µM).

**Q.** `O=C1CCCCCCCCCCC(NS(=O)(=O)c2ccccc2Cl)CCCN1` (configuration not stated) was tested. Which EC50 did it give?
**A.** Its EC50 is 59.5 µg/mL (≈ 139 µM).

**Q.** How did the EC50 turn out when `CC1CCC(NS(=O)(=O)c2ccccc2[N+](=O)[O-])CCCCCCCCCCC(=O)O1` (configuration not stated) was run?
**A.** The EC50 was 93.3 µg/mL (≈ 205 µM).

**Q.** `O=C1CCCCCCCCCCC(NS(=O)(=O)c2cccs2)CCCN1` (configuration not stated) was tested. Which EC50 did it give?
**A.** The EC50 was 18.3 µg/mL (≈ 45.7 µM).

**Q.** How did the EC50 turn out when `COC(=O)c1ccccc1S(=O)(=O)NC1CCCCCCCCCCC(=O)NCCC1` (configuration not stated) was run?
**A.** Its EC50 is 12.8 µg/mL (≈ 28.3 µM).

**Q.** For `Cc1ccc(S(=O)(=O)NCCN2CCCCCCCCCCCC2=O)cc1`, which EC50 is on record?
**A.** The EC50 was 8.8 µg/mL (≈ 22.3 µM).

**Q.** With `CC1CCC(NS(=O)(=O)c2cccc([N+](=O)[O-])c2)CCCCCCCCCCC(=O)O1` (configuration not stated) as the compound, how does the EC50 read?
**A.** Its EC50 is 86 µg/mL (≈ 189 µM).

**Q.** How did the EC50 turn out when `O=C1CCCCCCCCCCC(NS(=O)(=O)c2ccccc2[N+](=O)[O-])CCCO1` (configuration not stated) was run?
**A.** The EC50 was 22.3 µg/mL (≈ 50.6 µM).

**Q.** Which EC50 does the source give for `O=C1CCCCCCCCCCC(NS(=O)(=O)Cc2ccccc2)CCCO1` (configuration not stated) here?
**A.** Its EC50 is 52.4 µg/mL (≈ 128 µM).

**Q.** Which EC50 does the source give for `O=C1CCCCCCCCCCC(NS(=O)(=O)c2cccc([N+](=O)[O-])c2)CCCN1` (configuration not stated) here?
**A.** The EC50 was 27.6 µg/mL (≈ 62.8 µM).

**Q.** With `Cc1ccc(S(=O)(=O)NC2CCCCCCCCCCC(=O)NCCC2)cc1` (configuration not stated) as the compound, how does the EC50 read?
**A.** The EC50 was 13.4 µg/mL (≈ 32.8 µM).

**Q.** For `CS(=O)(=O)NC1CCCCCCCCCCC(=O)OCCC1` (configuration not stated), which EC50 is on record?
**A.** The EC50 was 12.2 µg/mL (≈ 36.6 µM).

**Q.** With `O=C1CCCCCCCCCCC(NS(=O)(=O)c2ccc(Cl)cc2)CCCO1` (configuration not stated) as the compound, how does the EC50 read?
**A.** The EC50 was 3.3 µg/mL (≈ 7.67 µM).

**Q.** How did the EC50 turn out when `O=C1CCCCCCCCCCC(NS(=O)(=O)c2ccc(F)cc2)CCCN1` (configuration not stated) was run?
**A.** Its EC50 is 36.7 µg/mL (≈ 89 µM).

**Q.** For `O=C1CCCCCCCCCCC(NS(=O)(=O)c2ccccc2)CCCO1` (configuration not stated), which EC50 is on record?
**A.** Its EC50 is 2.4 µg/mL (≈ 6.07 µM).

**Q.** With `CC1CCC(NS(=O)(=O)c2cc(Cl)ccc2Cl)CCCCCCCCCCC(=O)O1` (configuration not stated) as the compound, how does the EC50 read?
**A.** The EC50 was 30 µg/mL (≈ 62.7 µM).

**Q.** Which EC50 does the source give for `O=C1CCCCCCCCCCC(NS(=O)(=O)c2cc(Cl)ccc2Cl)CCCO1` (configuration not stated) here?
**A.** The EC50 was 28.4 µg/mL (≈ 61.1 µM).

**Q.** Which EC50 does the source give for `CC1CCC(NS(=O)(=O)c2cccs2)CCCCCCCCCCC(=O)O1` (configuration not stated) here?
**A.** Its EC50 is 20.3 µg/mL (≈ 48.8 µM).

**Q.** With `O=C1CCCCCCCCCCCN1CCNS(=O)(=O)c1ccccc1` as the compound, how does the EC50 read?
**A.** The EC50 was 11.6 µg/mL (≈ 30.5 µM).

**Q.** `O=C1CCCCCCCCCCCN1CCNS(=O)(=O)c1cc(Cl)ccc1Cl` was tested. Which EC50 did it give?
**A.** The EC50 was 5.3 µg/mL (≈ 11.8 µM).

**Q.** How did the EC50 turn out when `O=C1CCCCCCCCCCC(NS(=O)(=O)c2ccccc2Cl)CCCO1` (configuration not stated) was run?
**A.** Its EC50 is 25 µg/mL (≈ 58.1 µM).

**Q.** With `O=C1CCCCCCCCCCC(NS(=O)(=O)c2cccc([N+](=O)[O-])c2)CCCO1` (configuration not stated) as the compound, how does the EC50 read?
**A.** Its EC50 is 18.7 µg/mL (≈ 42.4 µM).

**Q.** How did the EC50 turn out when `Cc1ccc(S(=O)(=O)NC2CCCCCCCCCCC(=O)OC(C)CC2)cc1` (configuration not stated) was run?
**A.** Its EC50 is 57 µg/mL (≈ 135 µM).

**Q.** For `CC1CCC(NS(=O)(=O)c2ccc(Cl)cc2)CCCCCCCCCCC(=O)O1` (configuration not stated), which EC50 is on record?
**A.** The EC50 was 69.6 µg/mL (≈ 157 µM).

**Q.** Which EC50 does the source give for `Cc1ccc(S(=O)(=O)NC2CCCCCCCCCCC(=O)OCCC2)cc1` (configuration not stated) here?
**A.** Its EC50 is 3.7 µg/mL (≈ 9.03 µM).

**Q.** `O=C1CCCCCCCCCCC(NS(=O)(=O)c2ccc(F)cc2)CCCO1` (configuration not stated) was tested. Which EC50 did it give?
**A.** Its EC50 is 4.5 µg/mL (≈ 10.9 µM).

**Q.** With `O=C1CCCCCCCCCCC(NS(=O)(=O)c2ccccc2[N+](=O)[O-])CCCN1` (configuration not stated) as the compound, how does the EC50 read?
**A.** The EC50 was 21.5 µg/mL (≈ 48.9 µM).

**Q.** For `CC1CCC(NS(=O)(=O)Cc2ccccc2)CCCCCCCCCCC(=O)O1` (configuration not stated), which EC50 is on record?
**A.** Its EC50 is 28.2 µg/mL (≈ 66.6 µM).

**Q.** For `O=C1CCCCCCCCCCCN1CCNS(=O)(=O)c1ccc(Cl)cc1`, which EC50 is on record?
**A.** Its EC50 is 18.7 µg/mL (≈ 45.1 µM).

**Q.** Which EC50 does the source give for `O=C1CCCCCCCCCCC(NS(=O)(=O)c2ccccc2)CCCN1` (configuration not stated) here?
**A.** Its EC50 is 55.3 µg/mL (≈ 140 µM).

**Q.** For `CC1CCC(NS(=O)(=O)c2ccccc2Cl)CCCCCCCCCCC(=O)O1` (configuration not stated), which EC50 is on record?
**A.** The EC50 was 37.9 µg/mL (≈ 85.4 µM).

**Q.** Which EC50 does the source give for `COC(=O)Nc1nc2ccccc2[nH]1` [CARBENDAZIM] here?
**A.** Its EC50 is 1.5 µg/mL (≈ 7.85 µM).

**Q.** `CC1CCC(NS(=O)(=O)c2ccccc2)CCCCCCCCCCC(=O)O1` (configuration not stated) was tested. Which EC50 did it give?
**A.** Its EC50 is 51.3 µg/mL (≈ 125 µM).

**Q.** Which EC50 does the source give for `COC(=O)c1ccccc1S(=O)(=O)NC1CCCCCCCCCCC(=O)OCCC1` (configuration not stated) here?
**A.** Its EC50 is 20.9 µg/mL (≈ 46.1 µM).

**Q.** With `O=C1CCCCCCCCCCC(NS(=O)(=O)Cc2ccccc2)CCCN1` (configuration not stated) as the compound, how does the EC50 read?
**A.** The EC50 was 8.1 µg/mL (≈ 19.8 µM).

**Q.** How did the EC50 turn out when `O=C1CCCCCCCCCCC(NS(=O)(=O)c2cc(Cl)ccc2Cl)CCCN1` (configuration not stated) was run?
**A.** The EC50 was 30.4 µg/mL (≈ 65.6 µM).

**Q.** For `O=C1CCCCCCCCCCC(NS(=O)(=O)c2ccc(Cl)cc2)CCCN1` (configuration not stated), which EC50 is on record?
**A.** Its EC50 is 19.6 µg/mL (≈ 45.7 µM).

**Q.** `O=C1CCCCCCCCCCC(NS(=O)(=O)c2cccs2)CCCO1` (configuration not stated) was tested. Which EC50 did it give?
**A.** The EC50 was 5.1 µg/mL (≈ 12.7 µM).

**Q.** Which EC50 does the source give for `CC1CCC(NS(=O)(=O)c2ccc(F)cc2)CCCCCCCCCCC(=O)O1` (configuration not stated) here?
**A.** Its EC50 is 25.1 µg/mL (≈ 58.7 µM).

**Q.** How did the EC50 turn out when `COC(=O)c1ccccc1S(=O)(=O)NC1CCCCCCCCCCC(=O)OC(C)CC1` (configuration not stated) was run?
**A.** The EC50 was 53.4 µg/mL (≈ 114 µM).

Reference: ChEMBL document CHEMBL3046158, “Design, synthesis, and fungicidal activity of macrolactones and macrolactams with a sulfonamide side chain” (J Agric Food Chem, 2008)
